Where “and” joins values, the source holds several entries; their conditions need not be identical. Equal entries are not always repeated. Where only a bound is given, the exact number is not on record here.

This note sets out measurements from ChEMBL document CHEMBL1126613, “Centrally acting serotonergic agents. Synthesis and structure-activity relationships of C-1- or C-3-substituted derivatives of 8-hydroxy-2-(di-n-propylamino)tetralin” (J Med Chem, 1993).

The subject of assay [1] is Mus musculus. The experiment in a line: In vivo effective dose administered subcutaneously in mouse hypothermia assay. Type of assay: functional. As to conditions: sc. The procedure, abridged:
(§1)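 Charles River CF-1 mice (18-22 g, 4 per dose), housed individually 20 min before testing. Rectal temperature taken before dosing and 20 min after (sc 0.1 mL; oral 0.2 mL by gavage needle). A drop of ≥2 °F counted as positive. Doses started at 30 mg/kg and fell by half-log until 0/4 responded.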

The species named for assay [2] is Felis catus. As to the kind of experiment: Maximum decrease observed. On the set-up: unit not given here. Type of assay: functional.
Assay [3] relates to Felis catus. As to the kind of experiment: Dose on arterial blood pressure (BP) in anesthetized cat. It is filed as functional. The procedure, abridged: (§2)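 Adult cats (2.5-4.0 kg) anesthetized with ketamine 11 mg/kg im, then chloralose 80 mg/kg iv. Femoral artery cannulated for blood pressure, femoral vein for drug. Ventilated, paralyzed with gallamine 4 mg/kg iv, rectal temperature held at 37-38 °C. Cumulative iv doses given at 20-min intervals. Maximum decrease reported following a 1 mg/kg iv dose.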

The subject of assay [4] is Felis catus. The experiment in a line: Maximum decrease on arterial blood pressure at 1 mg/kg. It is filed as functional. In a few lines: as §2
For assay [5], the system named is Mus musculus. The experiment in a line: Tested in vivo for the effective dose administered orally in mouse hypothermia assay. It is filed as functional. The conditions noted are these: po. The procedure, abridged: as §1
Assay [6] is filed under the species Felis catus. As to the kind of experiment: Dose at which the SND has been reduced to 50% of the pretreatment value. It is filed as functional. The procedure, abridged:
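Adult cats (2.5-4.0 kg), ketamine 11 mg/kg im then chloralose 80 mg/kg iv, ventilated, gallamine-paralyzed, rectal temperature 37-38 °C. Sympathetic nerve discharge quantified by cumulative integration. Cumulative iv doses were given at 20-min intervals. Value is the dose reducing discharge to 50% of pretreatment.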

In assay [7] the test system is Mus musculus. The experiment in a line: Behavioral time in mouse face to face assay at 0.3 umol/kg administered subcutaneously. Type of assay: functional. In a few lines:
(§3)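 Male CF-1 mice (Charles River, 19-29 g), 8 pairs per dose, dosed sc, ip or orally in 0.25% methylcellulose or 0.1% citric acid; 30 min absorption housed with familiar partner. Pairs from different home cages placed in small litter-floored cage; face-to-face interaction duration scored visually for 3 min. Wilcoxon rank sum (two-tailed) vs daily control, p < 0.05.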

For assay [8], the system named is Mus musculus. As to the kind of experiment: Behavioral time in mouse isolation-induced aggression assay at 34 umol/kg administered intraperitoneally. Type of assay: functional. In a few lines: (§4)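 Male CF-1 mice. Residents were isolated singly for at least 1 month; group-housed intruders were kept 4-6/cage. Mice weighed 28-30 g at first test. Residents got drug ip or orally in 0.25% methylcellulose or 0.1% citric acid 30 min before an untreated intruder was introduced. Latency to fighting was recorded, capped at 600 s. Dosing was blind, 6/group (vehicle n = 12), Wilcoxon rank sum.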

The subject of assay [9] is Mus musculus. The experiment in a line: Behavioral time in mouse face to face assay at 0 umol/kg administered subcutaneously. Type of assay: functional. The procedure, abridged:
as §3

Assay [10] has as its system Mus musculus. As to the kind of experiment: Tested in vivo for the maximum temperature decrease in mouse hypothermia assay. Type of assay: functional. The procedure, abridged: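 CF-1 mice (18-22 g, 4 per dose), dosed sc or orally. Rectal temperature measured before dosing and 20 min after. The mean maximum temperature drop (°F) at 20 min after any dose is recorded as an efficacy index.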

In assay [11] the test system is Mus musculus. As to the kind of experiment: Behavioral time in mouse face to face assay at 34 umol/kg administered subcutaneously. It is filed as functional. In a few lines: as §3
In assay [12] the test system is Mus musculus. As to the kind of experiment: Behavioral time in mouse isolation-induced aggression assay at 10 umol/kg administered intraperitoneally. It is filed as functional. In a few lines:
as §4

The subject of assay [13] is Rattus norvegicus. The experiment in a line: Effect on the synthesis rate of 5 HTP accumulation at the dose of 3.4 umol/kg in the rat ventral limbic brain region. It is filed as functional, Limbic system. In a few lines: (§5)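 Male Sprague-Dawley rats dosed sc with drug or vehicle at time zero. NSD 1015 (100 mg/kg ip) given 15 min later to block aromatic decarboxylase. Brain DOPA and 5-HTP measured by electrochemical detection with peak integration. Expressed as percent change from NSD 1015 plus saline controls. Control and test groups N = 6 each, compared by unpaired t test.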

Assay [14] concerns Rattus norvegicus. As to the kind of experiment: Effect on the synthesis rate of dopamine (DOPA) accumulation at the dose of 3.4 umol/kg in the rat ventral limbic brain region. It is filed as functional, Limbic system. In a few lines: as §5
Assay [15] deals with Mus musculus. As to the kind of experiment: Behavioral time in mouse isolation-induced aggression assay at 3.4 umol/kg administered intraperitoneally. It is filed as functional. In a few lines:
as §4

Assay [16] has as its system Mus musculus. As to the kind of experiment: Behavioral time in mouse face to face assay at 3.4 umol/kg administered subcutaneously. Type of assay: functional. In a few lines:
as §3

For assay [17], the system named is Rattus norvegicus. As to the kind of experiment: Effect on the synthesis rate of dopamine (DOPA) accumulation at the dose of 100 umol/kg in the rat ventral limbic brain region. Type of assay: functional, Limbic system. The procedure, abridged:
as §5

In assay [18] the test system is Rattus norvegicus. The experiment in a line: Effect on the synthesis rate of 5 HTP accumulation at the dose of 100 umol/kg in the rat ventral limbic brain region. It is filed as functional, Limbic system. The procedure, abridged:
as §5

Assay [19] relates to Rattus norvegicus. As to the kind of experiment: Effect on the synthesis rate of dopamine (DOPA) accumulation at the dose of 10 uM/kg in the rat ventral limbic brain region. Type of assay: functional, Limbic system. The procedure, abridged: as §5
The subject of assay [20] is Rattus norvegicus. As to the kind of experiment: Effect on the synthesis rate of 5 HTP accumulation at the dose of 10 umol/kg in the rat ventral limbic brain region. Type of assay: functional, Limbic system. The procedure, abridged: as §5
Assay [21] concerns Mus musculus. The experiment in a line: In vivo effective dose administered orally in mouse hypothermia assay (approximate ED50). As to conditions: po. Type of assay: functional. In a few lines: as §1
Assay [22] relates to Felis catus. As to the kind of experiment: Effect on arterial blood pressure (BP) in anesthetized cat. Type of assay: functional. In a few lines:
as §2

Take `C=CC[C@H]1c2c(cccc2OC)CC[C@H]1NCC1CC1`: the results for the ED50 in the assay with Mus musculus [1], with Mus musculus [5] and in the assay filed under Felis catus [6] were 18 µmol/kg, 134 µmol/kg and 0.27 µmol/kg, respectively. Besides, the figures for the Max decrease in the assay filed under Felis catus [2] and in the assay on Felis catus [4] were 10 and 58, respectively. In the assay on Felis catus [3], this compound showed a BP of 65%.
For `C=CCN[C@@H]1CCc2cccc(OC)c2[C@@H]1CO`, the ED50 in the assay on Mus musculus [1] was 1.4 µmol/kg; with Mus musculus [5], above 106 µmol/kg; in the assay filed under Felis catus [6] it was 0.09 µmol/kg. The results for the Max decrease in the assay listed under Felis catus [2] and in the assay with Felis catus [4] were 5 and 48, respectively. For the same compound, in the assay with Felis catus [3], the BP stood at 82%.
Consider `C=CCN[C@@H]1CCc2cccc(OC)c2[C@@H]1CC=C`, for which the Time with Mus musculus [7] was 0.9 s; in the assay on Mus musculus [8], 290 s; in the assay with Mus musculus [9], 1.1 s; in the assay with Mus musculus [11] it was 4.3 s; in the assay on Mus musculus [12], 130 s; with Mus musculus [15], 45 s. Further, the Time in the assay with Mus musculus [16] is listed as 1.4 s. Moreover, the ED50 is 7.9 µmol/kg in the assay with Mus musculus [1], 44 µmol/kg in the assay on Mus musculus [5] and 0.54 µmol/kg in the assay listed under Felis catus [6]. The Max decrease is listed as 18 in the assay filed under Felis catus [2] and 58 with Felis catus [4]. The TMP.decrease in the assay on Mus musculus [10] was 9.8 degrees F and 6.6 degrees F. The Change is given as -60% in the assay on Rattus norvegicus [13] and -21% with Rattus norvegicus [14]. For the same compound, the BP in the assay on Felis catus [3] is 70%.
Regarding `C=CC[C@H]1c2c(cccc2OC)CC[C@H]1NCCC`, the ED50 turned out to be 3.4 µmol/kg in the assay with Mus musculus [1], 78 µmol/kg with Mus musculus [5] and 0.27 µmol/kg in the assay listed under Felis catus [6]. In addition, the values for the Max decrease in the assay filed under Felis catus [2] and in the assay on Felis catus [4] were 10 and 57, respectively. In addition, the TMP.decrease with Mus musculus [10] is 7.6 degrees F and 6 degrees F. For the same compound, the Change is reported as -50% with Rattus norvegicus [13] and 2.2% with Rattus norvegicus [14]. In the assay on Felis catus [3], this compound yielded a BP of 85%.
In the case of `CCC[C@H]1c2c(O)cccc2CC[C@H]1N(CCC)CCC`, the ED50 is 9.5 µmol/kg in the assay on Mus musculus [1] and above 92 µmol/kg with Mus musculus [5]. In the assay with Mus musculus [10], the TMP.decrease amounted to 6.9 degrees F.
The corresponding values for `CCCN[C@@H]1CCc2cccc(OC)c2[C@@H]1CCC` are 14 µmol/kg, above 101 µmol/kg and 6.5 degrees F.
For the compound `C=CC[C@H]1c2cccc(OC)c2CC[C@H]1NCCC`, the Change in the assay on Rattus norvegicus [17] is reported as -24%; with Rattus norvegicus [18], -36%; in the assay on Rattus norvegicus [19], 35%; in the assay with Rattus norvegicus [20] it was 17%.
In the assay on Mus musculus [1], `C=CC[C@H]1c2c(cccc2OC)CC[C@H]1N(CCC)CCC` gave an ED50 above 89 µmol/kg.
On to `COc1cccc2c1[C@H](CC1CC1)[C@H](NCC1CC1)CC2`, for which the results for the ED50 in the assay with Mus musculus [1] and in the assay with Mus musculus [21] were 23 µmol/kg and above 93 µmol/kg, respectively. In the assay with Mus musculus [10], this compound came in with a TMP.decrease of 6.8 degrees F.
Take `C=CCN[C@@H]1CCc2cccc(OC)c2[C@@H]1CC1CC1`: in the assay on Mus musculus [1], it took a dose of 32 µmol/kg to reach the 50% effect level (ED50). For the same compound, the TMP.decrease in the assay with Mus musculus [10] is 7.1 degrees F.
For the compound `C=CCN[C@@H]1CCc2cccc(OC)c2[C@H]1CC1CC1` (relative stereo), the results for the ED50 in the assay with Mus musculus [1] and in the assay on Mus musculus [21] were 24 µmol/kg and above 97 µmol/kg, respectively. The compound also showed a TMP.decrease in the assay on Mus musculus [10] of 6.2 degrees F.
With `C=CCN[C@@H]1CCc2cccc(OC)c2[C@H]1CC=C` (relative stereo), the ED50 in the assay with Mus musculus [1] was found to be 5.9 µmol/kg; in the assay with Mus musculus [5], 79 µmol/kg; in the assay filed under Felis catus [6], 1.19 µmol/kg. The figures for the Max decrease in the assay filed under Felis catus [2] and in the assay on Felis catus [4] were 10 and 45, respectively. In the assay with Mus musculus [10], the TMP.decrease was 11.5 degrees F and 6.6 degrees F. In the assay on Felis catus [3], this compound returned a BP of 59%.
On to `C=CC[C@@H]1c2c(cccc2OC)CC[C@H]1NCC1CC1` (relative stereo), for which the ED50 is 10 µmol/kg in the assay on Mus musculus [1], above 97 µmol/kg in the assay on Mus musculus [5] and 0.81 µmol/kg in the assay filed under Felis catus [6]. Moreover, the results for the Max decrease in the assay filed under Felis catus [2] and in the assay with Felis catus [4] were 21 and 46, respectively. The compound further registered a BP in the assay on Felis catus [22] of 65%. The compound further yielded a TMP.decrease in the assay with Mus musculus [10] of 11.5 degrees F.

As a reminder, the ED50 is the dose at which the effect has come halfway, by size or by number of responders.
